The target in test [1] is T1, Muscarinic acetylcholine receptor M4 (Rattus norvegicus) (UniProt P08485).
T1 sequence (whole entry): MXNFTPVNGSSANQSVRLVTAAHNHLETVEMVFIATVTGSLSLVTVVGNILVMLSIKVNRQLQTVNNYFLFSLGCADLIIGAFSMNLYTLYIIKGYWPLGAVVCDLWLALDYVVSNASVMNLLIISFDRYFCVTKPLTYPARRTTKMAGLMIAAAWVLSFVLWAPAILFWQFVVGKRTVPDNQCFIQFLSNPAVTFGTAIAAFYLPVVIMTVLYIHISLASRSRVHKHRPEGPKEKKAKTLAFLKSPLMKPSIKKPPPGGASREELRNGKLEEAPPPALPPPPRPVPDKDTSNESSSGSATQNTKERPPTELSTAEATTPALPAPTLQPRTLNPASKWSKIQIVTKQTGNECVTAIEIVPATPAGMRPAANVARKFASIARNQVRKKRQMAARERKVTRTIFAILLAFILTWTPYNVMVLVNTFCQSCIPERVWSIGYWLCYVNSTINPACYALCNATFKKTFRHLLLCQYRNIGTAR
Put plainly: Binding affinity at muscarinic acetylcholine receptor M4 from NG108-15 cell line in presence of [3H]-NMS. The format is cell-based. The procedure, abridged: (§1)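 Crude membranes from confluent cells, lysed in 2 mM Tris-HCl (pH 7.1)/1 mM EDTA, homogenized, spun at 50000 g and stored at -70 °C. Membranes (150-300 µg protein) incubated 90 min at 37 °C with 0.5 nM [3H]NMS and 100 µM compound in DMEM-Hepes, then filtered on GF/B. Nonspecific binding taken with 1 µM atropine. Reported as percent displacement; two or three trials in triplicate.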

Test [2] addresses Muscarinic acetylcholine receptor M3 (Homo sapiens) (UniProt P20309). In words: Percent binding affinity at muscarinic acetylcholine receptor M3 from SK-N-SH human neuroblastoma cells in presence of [3H]NMS. The format is cell-based. The method in brief: as §1
For test [3] the target is unchanged. Put plainly: Percent increase in [3H]myo-inositol at muscarinic acetylcholine receptor M3 from SK-N-SH human neuroblastoma cells. The format is cell-based. The arrangement: concentration or dose not given beside the values. The method in brief: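 SK-N-SH cells grown in DMEM with 10% newborn calf serum and plated at 100000 cells/well. After 24 h they were labeled overnight with [3H]-myo-inositol (2 µCi/well). Cells were rinsed and preincubated 5 min at 37 °C in 10 mM LiCl DMEM-Hepes, then exposed to 100 µM final compound for 30 min at 37 °C. Reported as percent increase relative to oxotremorine M (100%); two or three trials in triplicate.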

Test [4] addresses T1, Muscarinic acetylcholine receptor M4 (Rattus norvegicus). In words: Percent inhibition against muscarinic acetylcholine receptor M4 from NG108-15 cell line. The class given is cell-based. On the set-up: concentration or dose not given beside the values. The method in brief:
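NG108-15 cells grown to 90% confluence and preincubated 10 min at 37 °C in 1 mM IBMX in DMEM-Hepes. Compound (100 µM final) and PGE1 (5 µM final) were added for 15 min at 37 °C. cAMP was extracted in 0.1 N HCl for 30 min at room temperature, lyophilized and measured by radioimmunoassay. Reported as percent inhibition versus no-compound control; three trials in triplicate.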

Test [5] addresses Muscarinic acetylcholine receptor. In words: Binding affinity was determined using [3H]-NMS for Muscarinic acetylcholine receptor in SK-N-SH neuroblastoma cells. The format is cell-based, Homo sapiens. The method in brief: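 SK-N-SH crude membranes from hypotonic lysis (2 mM Tris-HCl pH 7.1, 1 mM EDTA), 50000 g pellets. Competition used varied compound concentrations with 1 nM [3H]NMS in DMEM-Hepes, 60 min at 37°C, then GF/B filtration. Atropine defined nonspecific binding. Ki was obtained by Cheng-Prusoff from the [3H]NMS Kd (saturation, 10 min at 37°C). Means ± SEM of three determinations in duplicate.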

Muscarinic acetylcholine receptor M3 (Homo sapiens), sequence (P20309 whole entry, looked up): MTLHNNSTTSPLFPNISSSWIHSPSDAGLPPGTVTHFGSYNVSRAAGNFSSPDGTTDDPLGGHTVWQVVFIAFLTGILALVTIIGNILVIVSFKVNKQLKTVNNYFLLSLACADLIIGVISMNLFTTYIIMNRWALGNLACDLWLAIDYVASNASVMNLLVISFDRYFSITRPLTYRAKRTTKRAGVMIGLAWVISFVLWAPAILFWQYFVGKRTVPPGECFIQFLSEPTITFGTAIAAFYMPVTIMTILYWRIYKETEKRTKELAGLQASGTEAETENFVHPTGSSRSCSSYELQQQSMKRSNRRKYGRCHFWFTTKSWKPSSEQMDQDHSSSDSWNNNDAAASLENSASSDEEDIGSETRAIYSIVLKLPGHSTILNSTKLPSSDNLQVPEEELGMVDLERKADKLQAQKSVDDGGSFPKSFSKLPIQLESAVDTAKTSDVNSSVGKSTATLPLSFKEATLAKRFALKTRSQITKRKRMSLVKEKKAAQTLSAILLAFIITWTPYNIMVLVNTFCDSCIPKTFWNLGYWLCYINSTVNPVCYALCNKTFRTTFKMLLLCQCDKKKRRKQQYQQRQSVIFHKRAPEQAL

In the case of `CN(CC#CCN1CCCC1)C(=O)CCCCCNC(=O)CN`, the Affinity was 57% in test [1] and 65% in test [2]. Besides, the Activity in test [3] and in test [4] was under 1% throughout.

For `CN(CC#CCN1CCCC1)C(=O)CCCNC(=O)CCNC(=O)OC(C)(C)C`, the Affinity in test [1] was determined as 38.8%; in test [2], 39.2%. Also, the Activity in test [3] and in test [4] was under 1% each time.

Take `C[N+](C)(C)CC#CCN1CCCC1=O`: the figures for the Affinity in test [1] and in test [2] were 96.2% and 52.1%, respectively. For the same compound, the Activity in test [3] turned out to be 100%; in test [4], 64.1%.

As a reminder, the Ki is a measure of affinity in units of concentration, obtained from inhibition or displacement. Consider `CC(=O)N(C)CC#CCN1CCCC1`, for which the Affinity in test [1] was determined as 79.6%; in test [2], 88.8%. In test [5], this compound yielded a Ki of 4.96 µM. Further, the Activity in test [3] stood at 48%; in test [4] it was 63.2%.

Turning to `CN(CC#CCN1CCCC1)C(=O)CCCNC(=O)c1ccccc1`, the Affinity came to 27.7% in test [1] and 30.3% in test [2]. The Activity in test [3] and in test [4] was under 1% in each case.

As for `CN(CC#CCN1CCCC1)C(=O)CCC(=O)O`, the Affinity in test [1] is 0%; in test [2], 6%. Besides, the Activity in test [3] and in test [4] was under 1% in each case.

Turning to `CC(=O)NCCCCC(=O)N(C)CC#CCN1CCCC1`, the Affinity stood at 17.9% in test [1] and 29.4% in test [2]. Moreover, the Activity was under 1% in test [3] and 5.2% in test [4].

Take `CN(CC#CCN1CCCC1)C(=O)CNC(=O)OC(C)(C)C`: the Affinity in test [1] worked out at 32.6%; in test [2], 40%. Further, the Activity in test [3] was under 1%; in test [4] it was 7%.

As for `CC(=O)NCCCCCCCC(=O)N(C)CC#CCN1CCCC1`, the Affinity worked out at 50.4% in test [1] and 59.1% in test [2]. Further, the Activity in test [3] and in test [4] was under 1% in each case.

As to `CC(=O)NCCCCCC(=O)N(C)CC#CCN1CCCC1`, the Affinity was 22.7% in test [1] and 17.4% in test [2]. Moreover, the Activity amounted to 1% in test [3] and 3% in test [4].

Take `CN(CC#CCN1CCCC1)C(=O)CCCNC(=O)CN`: the values for the Affinity in test [1] and in test [2] were 31% and 47%, respectively. Moreover, the Activity in test [3] was 7%; in test [4], under 1%.

`CN(CC#CCN1CCCC1)C(=O)c1cccc(Cl)c1`: the Affinity in test [1] came out at 34%; in test [2], 55%. Moreover, the results for the Activity in test [3] and in test [4] were 4% and under 1%, respectively.

Take `CN(CC#CCN1CCCC1)C(=O)CCCCCNC(=O)CCNC(=O)OC(C)(C)C`: the Affinity was determined as 57.3% in test [1] and 59.1% in test [2]. Further, the Activity in test [3] and in test [4] was under 1% each time.

With `CN(CC#CCN1CCCC1)C(=O)CCCCCNC(=O)OC(C)(C)C`, the Affinity in test [1] came out at 31.9%; in test [2] it was 39.1%. Besides, the Activity in test [3] and in test [4] was under 1% throughout.

With `CN(CC#CCN1CCCC1)C(=O)CCCN`, the Affinity was found to be 12.1% in test [1] and 20% in test [2]. The values for the Activity in test [3] and in test [4] were under 1% and 3.7%, respectively.

As for `CN(CC#CCN1CCCC1)C(=O)CCCCCNC(=O)c1ccccc1`, the Affinity in test [1] is 52.8%; in test [2] it was 51.7%. The Activity in test [3] and in test [4] was under 1% throughout.

On to `CN(CC#CCN1CCCC1)C(=O)CCCCCCNC(=O)OC(C)(C)C.O=C(O)C(=O)O`, for which the Affinity came to 77.9% in test [1] and 81.4% in test [2]. Besides, in test [5], the inhibition constant Ki amounted to 10.9 µM. Moreover, the Activity in test [3] and in test [4] was under 1% throughout.

With `CC(=O)NCC(=O)N(C)CC#CCN1CCCC1`, the Affinity came to 24% in test [1] and 12.5% in test [2]. The Activity in test [3] is 8%; in test [4], 14.1%.

In the case of `CN(CC#CCN1CCCC1)C(=O)CCCNC(=O)OC(C)(C)C`, the Affinity in test [1] stood at 24.4%; in test [2] it was 32.1%. Besides, the figures for the Activity in test [3] and in test [4] were under 1% and 3.5%, respectively.

For the compound `CN(CC#CCN1CCCC1)C(=O)CCCCCNC(=O)CNC(=O)OC(C)(C)C`, the results for the Affinity in test [1] and in test [2] were 52.3% and 52.6%, respectively. The Activity is 3% in test [3] and under 1% in test [4].

With `CN(CC#CCN1CCCC1)C(=O)c1ccccc1`, the Affinity in test [1] stood at 25%; in test [2], 40%. Moreover, the Activity in test [3] is 8%; in test [4], under 1%.

`CN(CC#CCN1CCCC1)C(=O)CCCCCNC(=O)CCN`: the Affinity in test [1] is 56.8%; in test [2], 70.5%. Also, the results for the Activity in test [3] and in test [4] were 7% and under 1%, respectively.

Take `COC(=O)CCC(=O)N(C)CC#CCN1CCCC1`: the Affinity came to 7% in test [1] and 28% in test [2]. Moreover, the Activity in test [3] and in test [4] was under 1% each time.

Take `CN(CC#CCN1CCCC1)C(=O)CCCCCCCNC(=O)OC(C)(C)C.O=C(O)C(=O)O`: the Affinity was found to be 89% in test [1] and 92.1% in test [2]. In test [5], this compound showed a Ki of 4.9 µM. The Activity in test [3] and in test [4] was under 1% throughout.

For `CC(=O)NCCCC(=O)N(C)CC#CCN1CCCC1`, the Affinity in test [1] was 19.1%; in test [2] it was 15.6%. Moreover, the Activity came to 14% in test [3] and 8% in test [4].

For `CN(CC#CCN1CCCC1)C(=O)CCNC(=O)OC(C)(C)C`, the values for the Affinity in test [1] and in test [2] were 36.3% and 45.1%, respectively. The values for the Activity in test [3] and in test [4] were under 1% and 12.5%, respectively.

Regarding `CC(=O)N(C)C(C)C#CCN1CCCC1` (stereo unspecified), the Affinity in test [1] came to 97%; in test [2] it was 99%. Further, in test [5], the Ki was determined as 0.33 µM. Moreover, the Activity in test [3] is under 1%; in test [4], 36%.

On to `CN(CC#CCN1CCCC1)C(=O)CCC(=O)NCCN`, for which the figures for the Affinity in test [1] and in test [2] were 14% and 25%, respectively. Besides, the Activity in test [3] and in test [4] was under 1% throughout.

For the compound `CN(CC#CCN1CCCC1)C(=O)CCCCNC(=O)OC(C)(C)C`, the Affinity in test [1] was 26.7%; in test [2], 32.1%. For the same compound, the Activity in test [3] was found to be 1%; in test [4] it was 0.5%.

As for `CN(CC#CCN1CCCC1)C(=O)CN`, the values for the Affinity in test [1] and in test [2] were 23.5% and 17.3%, respectively. In addition, the Activity in test [3] is under 1%; in test [4] it was 26.1%.

With `CC(=O)NCCCCCCC(=O)N(C)CC#CCN1CCCC1`, the Affinity in test [1] worked out at 20.4%; in test [2], 24.6%. Moreover, the Activity was 1% in test [3] and 6.9% in test [4].

Regarding `CN(CC#CCN1CCCC1)C(=O)CCCNC(=O)CNC(=O)OC(C)(C)C`, the results for the Affinity in test [1] and in test [2] were 24.4% and 37.5%, respectively. The Activity in test [3] and in test [4] was under 1% throughout.

`CN(CC#CCN1CCCC1)C(=O)CCCNC(=O)CCN`: the Affinity in test [1] was 29%; in test [2], 40.5%. In addition, the Activity in test [3] was 7%; in test [4], under 1%.
